Measured values published in paper PMC6935887 (Journal of Medicinal Chemistry, 2019).
Several values for one entry are separate records, joined by “and”; a condition that tells them apart may be missing. Identical values can stand only once.

Assays:
[1] = target: T1, hCCR2 (Homo sapiens, UniProt P41597); test: [3H]-CCR2-RA-[R] displacement binding assay on U2OS-CCR2b membranes; conditions: displacement of ∼6 nM [3H]-CCR2-RA-[R] from U2OS cells stably expressing CCR2, 25 °C
T1 sequence (P41597 1-360 isoform P41597-2): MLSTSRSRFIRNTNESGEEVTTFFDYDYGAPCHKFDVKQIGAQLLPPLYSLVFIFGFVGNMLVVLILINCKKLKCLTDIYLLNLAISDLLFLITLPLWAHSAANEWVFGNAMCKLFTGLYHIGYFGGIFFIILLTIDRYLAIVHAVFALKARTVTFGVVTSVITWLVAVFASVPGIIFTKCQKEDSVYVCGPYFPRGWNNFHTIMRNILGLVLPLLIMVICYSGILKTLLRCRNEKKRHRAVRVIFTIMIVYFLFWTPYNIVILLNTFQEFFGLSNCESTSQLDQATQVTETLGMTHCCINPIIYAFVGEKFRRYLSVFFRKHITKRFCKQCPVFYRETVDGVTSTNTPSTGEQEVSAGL
Method in brief: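 U2OS-CCR2b membranes (15–20 μg protein) were incubated with ~6 nM [3H]-CCR2-RA-[R] and at least 6 competitor concentrations. Buffer: 50 mM Tris-HCl, 5 mM MgCl2, 0.1% CHAPS, pH 7.4. Incubation 2 h at 25 °C. Rapid GF/B filtration, ten washes with ice-cold buffer (0.05% CHAPS), scintillation counting. Mean ± SEM of ≥3 experiments in duplicate.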

[2] = tested on: CCR2; conditions: read-out: IC50 in CCR2 calcium flux assay; previously reported activity; cited from earlier work
[3] = target: hCCR5 (Homo sapiens, UniProt P51681); test: Tango β-arrestin recruitment assay in U2OS-CCR5 cells; format: cell-based; conditions: inhibition of CCL3-induced β-arrestin recruitment in U2OS-CCR5
Sequence of hCCR5 (P51681 whole entry): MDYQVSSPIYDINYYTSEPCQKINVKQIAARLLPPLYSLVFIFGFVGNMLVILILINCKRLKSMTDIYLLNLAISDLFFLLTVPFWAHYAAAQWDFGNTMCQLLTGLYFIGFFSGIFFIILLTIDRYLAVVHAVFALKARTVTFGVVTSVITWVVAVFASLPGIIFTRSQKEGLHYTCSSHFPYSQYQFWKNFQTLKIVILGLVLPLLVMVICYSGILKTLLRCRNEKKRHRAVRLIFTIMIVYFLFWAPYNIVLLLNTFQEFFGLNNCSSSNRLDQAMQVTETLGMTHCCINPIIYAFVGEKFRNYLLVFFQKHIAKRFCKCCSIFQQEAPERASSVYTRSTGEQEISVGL
Method in brief: (§1)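 Tango bla U2OS cells (human CCR2b or CCR5) were trypsinized and seeded at 10 000 cells/well in FreeStyle medium. Agonist mode: CCL2 or CCL3 for 16 h, 37 °C, 5% CO2. Antagonist mode: 30 min room-temperature preincubation with increasing compound (≤0.5% DMSO final), then 16 h with EC80 CCL2 (5 nM, CCR2) or CCL3 (14 nM, CCR5). LiveBLAzer-FRET B/G substrate 2 h; excitation 400 nm, 460/535 nm emission ratio.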

[4] = target: T1, hCCR2; test: Tango β-arrestin recruitment assay in U2OS-CCR2 cells; format: cell-based; conditions: inhibition of CCL2-induced β-arrestin recruitment in U2OS-CCR2
Method in brief: as §1

- pKi ± SEM [1]: 8.90 ± 0.04
- Hill slope (nH) [3]: −2.2 ± 0.3
- Hill slope (nH) [4]: −2.7
SMILES: Nc1nc2[nH]c(C3CC3)c(Cc3cccc(Cl)c3)c(=O)n2n1 [Compound 8, 2-Amino-6-(3-chlorobenzyl)-5-cyclopropyl[1,2,4]triazolo[1,5-a]pyrimidin-7(4H)-one]
- IC50 [2]: 16 nM and ~20 nM
